We go through three compounds from PMC11892687 (Bioorganic & medicinal chemistry letters, 2017).

One assay deals with HCT116 cells. Kind of assay: FACS cell cycle analysis in HCT116 cells. In kind it is cell-based, human. To be noted: 48 h, 500 nM compound.
A further assay relates to Jurkat cells. Kind of assay: Anti-proliferative activity in Jurkat cells. In kind it is cell-based. To be noted: Homo sapiens, read-out: IC50 (cytotoxic, anti-proliferative activity).
Assay [1] deals with panel of 468 human wild-type and mutant kinases. Kind of assay: KINOMEscan kinase profiling, panel of 468 kinases. The class given is binding. To be noted: KINOMEscan at 1 μM compound concentration.
Another assay concerns the target LRRK2 (Homo sapiens, UniProt Q5S007). Nature of the assay: Biochemical assay LRRK2.
Another assay has as its target BRD4 (Homo sapiens, UniProt O60885). Kind of assay: Biochemical assay BRD4.
Assay [2] addresses T1, recombinant purified Aurora A protein (Homo sapiens, UniProt O14965).
T1 sequence (O14965 1-403): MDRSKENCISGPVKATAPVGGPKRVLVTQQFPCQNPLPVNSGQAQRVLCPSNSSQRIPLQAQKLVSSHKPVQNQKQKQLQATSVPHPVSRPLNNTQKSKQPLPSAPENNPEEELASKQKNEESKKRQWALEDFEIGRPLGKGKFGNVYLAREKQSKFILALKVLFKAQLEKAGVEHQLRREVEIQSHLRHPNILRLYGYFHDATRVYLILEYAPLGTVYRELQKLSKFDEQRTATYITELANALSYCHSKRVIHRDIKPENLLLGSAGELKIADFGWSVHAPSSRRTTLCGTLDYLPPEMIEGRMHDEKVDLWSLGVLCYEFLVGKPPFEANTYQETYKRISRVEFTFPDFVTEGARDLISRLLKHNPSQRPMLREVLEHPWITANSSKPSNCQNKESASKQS
Nature of the assay: LC-MS/MS covalent labeling of recombinant Aurora A. The class given is binding. The conditions noted are these: compound at 10 fold excess with recombinant purified Aurora A.

The test system of another assay is HEK293. Nature of the assay: Cell Titer Glo cell viability assay HEK293. The class given is cell-based. The conditions noted are these: Homo sapiens, HEK293, 72 h, read-out: HEK293 IC50. In outline:
(§1)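 Cells from a human cancer line panel were treated with the test compound across a dose-response series.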
Background: Cellular ATP, detected with luciferase, serves as a proxy for viable cell number.

The subject of another assay is PC3. Kind of assay: Cell Titer Glo cell viability assay PC3. In kind it is cell-based. To be noted: Homo sapiens, PC-3, 72 h, read-out: PC3 IC50. Summed up:
as §1

For another assay, the target named is ABL1 Y253F (Homo sapiens, UniProt P00519, Y253F). Kind of assay: Biochemical kinase assay ABL1 Y253F.
In another assay the test system is HCT116. Nature of the assay: Cell Titer Glo cell viability assay HCT116. In kind it is cell-based. To be noted: Homo sapiens, HCT-116, 72 h, read-out: HCT116 IC50. In outline:
as §1

LRRK2, sequence (Q5S007 whole entry, species assumed): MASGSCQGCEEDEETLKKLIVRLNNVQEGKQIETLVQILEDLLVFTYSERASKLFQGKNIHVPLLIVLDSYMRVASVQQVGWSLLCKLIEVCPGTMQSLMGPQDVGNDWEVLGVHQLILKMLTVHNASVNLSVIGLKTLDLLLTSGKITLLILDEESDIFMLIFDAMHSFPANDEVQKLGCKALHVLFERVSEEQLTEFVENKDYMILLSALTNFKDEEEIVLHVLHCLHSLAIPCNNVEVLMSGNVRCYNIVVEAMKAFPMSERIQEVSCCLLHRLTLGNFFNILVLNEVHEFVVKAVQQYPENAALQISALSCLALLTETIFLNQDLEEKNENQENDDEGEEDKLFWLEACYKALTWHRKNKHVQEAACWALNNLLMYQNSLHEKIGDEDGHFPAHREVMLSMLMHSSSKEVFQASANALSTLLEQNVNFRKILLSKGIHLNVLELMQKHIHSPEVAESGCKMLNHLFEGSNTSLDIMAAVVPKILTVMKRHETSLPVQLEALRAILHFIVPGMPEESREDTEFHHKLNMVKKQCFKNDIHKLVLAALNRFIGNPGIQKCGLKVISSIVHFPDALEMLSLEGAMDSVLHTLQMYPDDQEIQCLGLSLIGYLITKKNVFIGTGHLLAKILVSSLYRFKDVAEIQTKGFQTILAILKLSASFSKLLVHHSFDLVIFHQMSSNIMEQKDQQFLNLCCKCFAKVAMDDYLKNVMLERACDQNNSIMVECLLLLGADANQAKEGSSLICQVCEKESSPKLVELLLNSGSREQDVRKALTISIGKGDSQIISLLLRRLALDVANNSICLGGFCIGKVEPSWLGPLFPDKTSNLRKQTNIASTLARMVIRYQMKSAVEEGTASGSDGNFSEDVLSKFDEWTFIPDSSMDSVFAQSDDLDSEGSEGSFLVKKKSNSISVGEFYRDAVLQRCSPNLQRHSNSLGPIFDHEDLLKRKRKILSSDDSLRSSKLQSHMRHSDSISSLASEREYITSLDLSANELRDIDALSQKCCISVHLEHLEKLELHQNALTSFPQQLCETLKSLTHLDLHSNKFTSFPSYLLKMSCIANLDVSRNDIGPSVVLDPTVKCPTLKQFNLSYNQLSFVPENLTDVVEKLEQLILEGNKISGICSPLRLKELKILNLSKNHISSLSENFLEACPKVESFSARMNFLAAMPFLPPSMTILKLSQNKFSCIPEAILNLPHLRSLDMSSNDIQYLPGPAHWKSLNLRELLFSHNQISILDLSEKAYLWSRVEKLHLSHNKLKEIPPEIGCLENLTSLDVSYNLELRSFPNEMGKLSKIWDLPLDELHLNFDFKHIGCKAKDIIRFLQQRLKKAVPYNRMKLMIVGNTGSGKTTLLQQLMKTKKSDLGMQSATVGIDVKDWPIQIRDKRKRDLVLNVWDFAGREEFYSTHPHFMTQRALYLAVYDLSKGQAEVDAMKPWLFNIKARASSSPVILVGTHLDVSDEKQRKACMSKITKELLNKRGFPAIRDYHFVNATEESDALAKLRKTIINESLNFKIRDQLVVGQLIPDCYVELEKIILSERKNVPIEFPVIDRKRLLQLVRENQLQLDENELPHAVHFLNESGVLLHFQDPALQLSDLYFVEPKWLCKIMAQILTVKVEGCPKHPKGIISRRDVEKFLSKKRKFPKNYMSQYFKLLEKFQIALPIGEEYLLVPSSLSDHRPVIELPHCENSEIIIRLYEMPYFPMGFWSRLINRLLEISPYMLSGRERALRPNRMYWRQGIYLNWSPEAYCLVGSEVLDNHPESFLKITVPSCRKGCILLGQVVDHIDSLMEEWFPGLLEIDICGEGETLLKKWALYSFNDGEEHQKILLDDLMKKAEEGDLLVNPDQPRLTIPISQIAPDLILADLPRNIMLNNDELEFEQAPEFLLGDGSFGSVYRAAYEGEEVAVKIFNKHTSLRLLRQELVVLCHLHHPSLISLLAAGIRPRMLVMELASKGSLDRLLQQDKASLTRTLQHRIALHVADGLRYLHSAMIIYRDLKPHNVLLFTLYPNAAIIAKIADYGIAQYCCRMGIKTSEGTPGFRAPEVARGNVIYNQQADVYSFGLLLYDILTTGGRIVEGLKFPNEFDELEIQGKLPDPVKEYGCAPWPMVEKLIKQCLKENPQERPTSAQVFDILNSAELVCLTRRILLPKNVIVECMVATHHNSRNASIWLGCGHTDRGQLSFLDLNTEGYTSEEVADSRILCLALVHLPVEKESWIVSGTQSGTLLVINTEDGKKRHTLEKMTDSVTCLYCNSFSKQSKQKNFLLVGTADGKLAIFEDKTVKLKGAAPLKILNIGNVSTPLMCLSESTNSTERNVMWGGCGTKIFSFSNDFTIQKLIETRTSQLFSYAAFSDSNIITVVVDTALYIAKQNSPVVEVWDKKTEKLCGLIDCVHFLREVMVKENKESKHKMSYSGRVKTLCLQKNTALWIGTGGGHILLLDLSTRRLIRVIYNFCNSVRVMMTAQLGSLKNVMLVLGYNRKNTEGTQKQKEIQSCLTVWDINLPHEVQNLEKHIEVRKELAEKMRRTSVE

As to `CCOC(=O)c1[nH]cc2c1NC1=C(C(=O)CCC1)[C@H]2c1cccc(Oc2nc3ccccc3[nH]2)c1` [SAR156497, reference compound], the “effect on cell cycle (FACS)” value in the assay on HCT116 cells is “failed cytokinesis and accumulation of cells that contain 4N DNA (polyploidy)”.
In general, IC50 refers to the concentration that gives 50% inhibition. On to `C=CC(=O)Nc1ccc(C(=O)Nc2ccc(Nc3ncc4c(n3)N(C)c3ccc(C)cc3C(=O)N4C)cc2)cc1` [compound 1], for which the IC50 in the assay on Jurkat cells stood at 0.37 µM; in the assay with HEK293, 0.25 ± 0.048 µM; with PC3, 0.99 ± 1.5 µM. Also, the kinome-wide selectivity entry in [1] is listed as “exclusively on-target activity”. The “activity against LRRK2” value at LRRK2 is “inactive”. Further, the “activity against BRD4” value at BRD4 is “inactive”. Also, the “labeling of Aurora A by LC-MS/MS” value in assay [2] is listed as “no labeling”. Further, the “effect on cell cycle (FACS)” value in the assay with HCT116 cells is “failed cytokinesis and accumulation of cells that contain 4N DNA (polyploidy)”.
Consider `CCC(=O)Nc1ccc(C(=O)Nc2ccc(Nc3ncc4c(n3)N(C)c3ccc(C)cc3C(=O)N4C)cc2)cc1` [compound 2], for which the IC50 is above 10 µM on ABL1 Y253F, around 0.1 µM in the assay with HCT116, around 0.1 µM in the assay with HEK293 and around 0.1 µM in the assay on PC3. Further, the “activity against LRRK2” value at LRRK2 is “inactive”. Besides, the “activity against BRD4” value at BRD4 was “inactive”.
